Each block holds one compound with its values, some of them ahead of it.
Experiments:
Spleen [1] = assay: Biodistribution in ICR mouse spleen assessed per gram of tissue at 740 to 1110 kBq/mL, iv measured 2 mins post-injection by gamma counting analysis; type: ADME, organism-based; conditions: in vivo
Procedure, shortened: (§1)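 Male normal ICR mice (5 weeks old), n = 5 per time point, received a tail-vein injection of [18F] tracer (740–1110 kBq/mL) in saline containing 10% EtOH. Mice were sacrificed at 2, 10, 30 and 60 min. Organs were removed, weighed and gamma-counted, and data were expressed as %ID/g.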

Stomach [2] = assay: Biodistribution in ICR mouse stomach assessed per organ at 740 to 1110 kBq/mL, iv measured 60 mins post-injection by gamma counting analysis; type: ADME, organism-based; conditions: in vivo, 1 h; procedure, shortened: as §1
Heart [3] = assay: Biodistribution in ICR mouse heart assessed per gram of tissue at 740 to 1110 kBq/mL, iv measured 30 mins post-injection by gamma counting analysis; type: ADME, organism-based; conditions: in vivo, 0.5 h; procedure, shortened: as §1
[4] = Ratio of drug level in brain to blood in ICR mouse after 2 mins; type: ADME, tissue-based; conditions: brain and blood, read-out: BBR
Procedure, shortened: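 Male ICR mice (5 weeks) received the ¹⁸F tracer (740–1110 kBq/mL) in saline with 10% EtOH by tail-vein injection. Five mice per time point were sacrificed at 2, 10, 30 and 60 min. Organs were removed, weighed and gamma-counted, and expressed as %ID/g. The ratio is brain %ID/g over blood %ID/g at 2 min.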

Stomach [5] = assay: Biodistribution in ICR mouse stomach assessed per organ at 740 to 1110 kBq/mL, iv measured 10 mins post-injection by gamma counting analysis; type: ADME, organism-based; conditions: in vivo; procedure, shortened: as §1
Stomach [6] = assay: Biodistribution in ICR mouse stomach assessed per organ at 740 to 1110 kBq/mL, iv measured 30 mins post-injection by gamma counting analysis; type: ADME, organism-based; conditions: in vivo, 0.5 h; procedure, shortened: as §1
Liver [7] = assay: Biodistribution in ICR mouse liver assessed per gram of tissue at 740 to 1110 kBq/mL, iv measured 30 mins post-injection by gamma counting analysis; type: ADME, organism-based; conditions: in vivo, 0.5 h; procedure, shortened: as §1
Liver [8] = assay: Biodistribution in ICR mouse liver assessed per gram of tissue at 740 to 1110 kBq/mL, iv measured 2 mins post-injection by gamma counting analysis; type: ADME, organism-based; conditions: in vivo; procedure, shortened: as §1
Brain [9] = assay: Biodistribution in ICR mouse brain assessed per gram of tissue at 740 to 1110 kBq/mL, iv measured 10 mins post-injection by gamma counting analysis; type: ADME, organism-based; conditions: in vivo; procedure, shortened: as §1
Bone [10] = assay: Biodistribution in ICR mouse bone assessed per gram of tissue at 740 to 1110 kBq/mL, iv measured 60 mins post-injection by gamma counting analysis; type: ADME, organism-based, Bone element; conditions: in vivo, 1 h; procedure, shortened: as §1
Liver [11] = assay: Biodistribution in ICR mouse liver assessed per gram of tissue at 740 to 1110 kBq/mL, iv measured 10 mins post-injection by gamma counting analysis; type: ADME, organism-based; conditions: in vivo; procedure, shortened: as §1
Lung [12] = assay: Biodistribution in ICR mouse lung assessed per gram of tissue at 740 to 1110 kBq/mL, iv measured 10 mins post-injection by gamma counting analysis; type: ADME, organism-based; conditions: in vivo; procedure, shortened: as §1
Brain [13] = assay: Biodistribution in ICR mouse brain assessed per gram of tissue at 740 to 1110 kBq/mL, iv measured 60 mins post-injection by gamma counting analysis; type: ADME, organism-based; conditions: in vivo, 1 h; procedure, shortened: as §1
Heart [14] = assay: Biodistribution in ICR mouse heart assessed per gram of tissue at 740 to 1110 kBq/mL, iv measured 10 mins post-injection by gamma counting analysis; type: ADME, organism-based; conditions: in vivo; procedure, shortened: as §1
Kidney [15] = assay: Biodistribution in ICR mouse kidney assessed per gram of tissue at 740 to 1110 kBq/mL, iv measured 10 mins post-injection by gamma counting analysis; type: ADME, organism-based; conditions: in vivo; procedure, shortened: as §1
Lung [16] = assay: Biodistribution in ICR mouse lung assessed per gram of tissue at 740 to 1110 kBq/mL, iv measured 2 mins post-injection by gamma counting analysis; type: ADME, organism-based; conditions: in vivo; procedure, shortened: as §1
Intestine [17] = assay: Biodistribution in ICR mouse intestine assessed per organ at 740 to 1110 kBq/mL, iv measured 30 mins post-injection by gamma counting analysis; type: ADME, organism-based; conditions: in vivo, 0.5 h; procedure, shortened: as §1
Spleen [18] = assay: Biodistribution in ICR mouse spleen assessed per gram of tissue at 740 to 1110 kBq/mL, iv measured 60 mins post-injection by gamma counting analysis; type: ADME, organism-based; conditions: in vivo, 1 h; procedure, shortened: as §1
Liver [19] = assay: Biodistribution in ICR mouse liver assessed per gram of tissue at 740 to 1110 kBq/mL, iv measured 60 mins post-injection by gamma counting analysis; type: ADME, organism-based; conditions: in vivo, 1 h; procedure, shortened: as §1
[20] = Partition coefficient, log D of the compound in n-octanol-PBS […] at pH 7.4; type: physicochemical
Procedure, shortened: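 [18F] tracer (1110 kBq) was added to 3.0 g n-octanol plus 3.0 g PBS (0.05 M, pH 7.4), vortexed 3 min at room temperature, then centrifuged 5 min at 3000 rpm.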

Stomach [21] = assay: Biodistribution in ICR mouse stomach assessed per organ at 740 to 1110 kBq/mL, iv measured 2 mins post-injection by gamma counting analysis; type: ADME, organism-based; conditions: in vivo; procedure, shortened: as §1
Spleen [22] = assay: Biodistribution in ICR mouse spleen assessed per gram of tissue at 740 to 1110 kBq/mL, iv measured 10 mins post-injection by gamma counting analysis; type: ADME, organism-based; conditions: in vivo; procedure, shortened: as §1
Brain [23] = assay: Biodistribution in ICR mouse brain assessed per gram of tissue at 740 to 1110 kBq/mL, iv measured 30 mins post-injection by gamma counting analysis; type: ADME, organism-based; conditions: in vivo, 0.5 h; procedure, shortened: as §1
Bone [24] = assay: Biodistribution in ICR mouse bone assessed per gram of tissue at 740 to 1110 kBq/mL, iv measured 2 mins post-injection by gamma counting analysis; type: ADME, organism-based, Bone element; conditions: in vivo; procedure, shortened: as §1
Lung [25] = assay: Biodistribution in ICR mouse lung assessed per gram of tissue at 740 to 1110 kBq/mL, iv measured 60 mins post-injection by gamma counting analysis; type: ADME, organism-based; conditions: in vivo, 1 h; procedure, shortened: as §1
Intestine [26] = assay: Biodistribution in ICR mouse intestine assessed per organ at 740 to 1110 kBq/mL, iv measured 10 mins post-injection by gamma counting analysis; type: ADME, organism-based; conditions: in vivo; procedure, shortened: as §1
Brain [27] = assay: Ratio of drug level in brain after 2 mins to drug level in brain after 60 mins in ICR mouse; type: ADME, tissue-based; conditions: in vivo; procedure, shortened: as §1
Brain [28] = assay: Biodistribution in ICR mouse brain assessed per gram of tissue at 740 to 1110 kBq/mL, iv measured 2 mins post-injection by gamma counting analysis; type: ADME, organism-based; conditions: in vivo; procedure, shortened: as §1
Kidney [29] = assay: Biodistribution in ICR mouse kidney assessed per gram of tissue at 740 to 1110 kBq/mL, iv measured 2 mins post-injection by gamma counting analysis; type: ADME, organism-based; conditions: in vivo; procedure, shortened: as §1
Bone [30] = assay: Biodistribution in ICR mouse bone assessed per gram of tissue at 740 to 1110 kBq/mL, iv measured 30 mins post-injection by gamma counting analysis; type: ADME, organism-based, Bone element; conditions: in vivo, 0.5 h; procedure, shortened: as §1
Blood [31] = assay: Biodistribution in ICR mouse blood assessed per gram of tissue at 740 to 1110 kBq/mL, iv measured 2 mins post-injection by gamma counting analysis; type: ADME, organism-based; conditions: in vivo; procedure, shortened: as §1
Blood [32] = assay: Biodistribution in ICR mouse blood assessed per gram of tissue at 740 to 1110 kBq/mL, iv measured 10 mins post-injection by gamma counting analysis; type: ADME, organism-based; conditions: in vivo; procedure, shortened: as §1
Intestine [33] = assay: Biodistribution in ICR mouse intestine assessed per organ at 740 to 1110 kBq/mL, iv measured 2 mins post-injection by gamma counting analysis; type: ADME, organism-based; conditions: in vivo; procedure, shortened: as §1
Blood [34] = assay: Biodistribution in ICR mouse blood assessed per gram of tissue at 740 to 1110 kBq/mL, iv measured 60 mins post-injection by gamma counting analysis; type: ADME, organism-based; conditions: in vivo, 1 h; procedure, shortened: as §1
Kidney [35] = assay: Biodistribution in ICR mouse kidney assessed per gram of tissue at 740 to 1110 kBq/mL, iv measured 60 mins post-injection by gamma counting analysis; type: ADME, organism-based; conditions: in vivo, 1 h; procedure, shortened: as §1
Heart [36] = assay: Biodistribution in ICR mouse heart assessed per gram of tissue at 740 to 1110 kBq/mL, iv measured 60 mins post-injection by gamma counting analysis; type: ADME, organism-based; conditions: in vivo, 1 h; procedure, shortened: as §1
Intestine [37] = assay: Biodistribution in ICR mouse intestine assessed per organ at 740 to 1110 kBq/mL, iv measured 60 mins post-injection by gamma counting analysis; type: ADME, organism-based; conditions: in vivo, 1 h; procedure, shortened: as §1
Heart [38] = assay: Biodistribution in ICR mouse heart assessed per gram of tissue at 740 to 1110 kBq/mL, iv measured 2 mins post-injection by gamma counting analysis; type: ADME, organism-based; conditions: in vivo; procedure, shortened: as §1
Lung [39] = assay: Biodistribution in ICR mouse lung assessed per gram of tissue at 740 to 1110 kBq/mL, iv measured 30 mins post-injection by gamma counting analysis; type: ADME, organism-based; conditions: in vivo, 0.5 h; procedure, shortened: as §1
Kidney [40] = assay: Biodistribution in ICR mouse kidney assessed per gram of tissue at 740 to 1110 kBq/mL, iv measured 30 mins post-injection by gamma counting analysis; type: ADME, organism-based; conditions: in vivo, 0.5 h; procedure, shortened: as §1
Bone [41] = assay: Biodistribution in ICR mouse bone assessed per gram of tissue at 740 to 1110 kBq/mL, iv measured 10 mins post-injection by gamma counting analysis; type: ADME, organism-based, Bone element; conditions: in vivo; procedure, shortened: as §1
Blood [42] = assay: Biodistribution in ICR mouse blood assessed per gram of tissue at 740 to 1110 kBq/mL, iv measured 30 mins post-injection by gamma counting analysis; type: ADME, organism-based; conditions: in vivo, 0.5 h; procedure, shortened: as §1
Spleen [43] = assay: Biodistribution in ICR mouse spleen assessed per gram of tissue at 740 to 1110 kBq/mL, iv measured 30 mins post-injection by gamma counting analysis; type: ADME, organism-based; conditions: in vivo, 0.5 h; procedure, shortened: as §1
[44] = biological target: Amyloid-beta precursor protein (Homo sapiens, UniProt P05067); assay: Displacement of [125I]IMPY from amyloid beta (1 to 42) (unknown origin) after 3 hrs by gamma counting analysis
Procedure, shortened: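 Test compound ranged over 10^-4 to 10^-8.5 in ethanol, in 0.05% BSA, 1 mL total. Incubation was 3 h at room temperature, then GF/B filtration and gamma counting. IC50 came from three independent experiments, and Ki was derived by Cheng–Prusoff.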

Chain of Amyloid-beta precursor protein (P05067 whole entry): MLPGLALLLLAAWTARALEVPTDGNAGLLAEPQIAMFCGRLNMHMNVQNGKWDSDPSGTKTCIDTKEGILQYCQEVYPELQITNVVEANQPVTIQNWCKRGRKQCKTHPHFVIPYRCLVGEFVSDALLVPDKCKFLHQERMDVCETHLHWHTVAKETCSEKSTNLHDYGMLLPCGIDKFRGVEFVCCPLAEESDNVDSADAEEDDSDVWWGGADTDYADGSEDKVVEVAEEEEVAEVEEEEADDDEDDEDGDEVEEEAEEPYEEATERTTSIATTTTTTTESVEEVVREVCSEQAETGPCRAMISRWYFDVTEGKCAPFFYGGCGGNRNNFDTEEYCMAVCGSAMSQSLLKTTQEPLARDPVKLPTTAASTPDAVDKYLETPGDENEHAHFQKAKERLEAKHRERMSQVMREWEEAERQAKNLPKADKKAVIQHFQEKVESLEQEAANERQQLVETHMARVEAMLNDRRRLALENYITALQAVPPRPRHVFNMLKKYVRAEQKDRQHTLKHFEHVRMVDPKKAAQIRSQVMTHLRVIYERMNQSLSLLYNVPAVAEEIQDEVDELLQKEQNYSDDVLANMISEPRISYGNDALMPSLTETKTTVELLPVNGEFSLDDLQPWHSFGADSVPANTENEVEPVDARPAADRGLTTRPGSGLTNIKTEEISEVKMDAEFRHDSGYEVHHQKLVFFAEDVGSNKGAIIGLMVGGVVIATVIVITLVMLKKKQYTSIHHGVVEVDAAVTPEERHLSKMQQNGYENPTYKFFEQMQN

Compound: CN(CC[18F])c1ccc(-c2cc3ccccc3[nH]2)cc1
Drug uptake (Spleen [1]): 2.73 %ID | Drug uptake (Stomach [2]): 1.09 %ID | Drug uptake (Heart [3]): 3.71 %ID | Kp at 2 min [4]: 1.72 | Drug uptake (Stomach [5]): 1.54 %ID | Drug uptake (Stomach [6]): 1.43 %ID | Drug uptake (Liver [7]): 4.86 %ID | Drug uptake (Liver [8]): 10.47 %ID | Drug uptake (Brain [9]): 5.07 %ID | Drug uptake (Bone [10]): 9.71 %ID | Drug uptake (Liver [11]): 8.38 %ID | Drug uptake (Lung [12]): 5.81 %ID | Drug uptake (Brain [13]): 2.77 %ID | Drug uptake (Heart [14]): 4.95 %ID | Drug uptake (Kidney [15]): 5.62 %ID | Drug uptake (Lung [16]): 6.57 %ID | Drug uptake (Intestine [17]): 9 %ID | Drug uptake (Spleen [18]): 2.71 %ID | Drug uptake (Liver [19]): 4.15 %ID | logD [20]: 3.61 | Drug uptake (Stomach [21]): 1.38 %ID | Drug uptake (Spleen [22]): 3.97 %ID | Drug uptake (Brain [23]): 3.41 %ID | Drug uptake (Bone [24]): 2.05 %ID | Drug uptake (Lung [25]): 3.57 %ID | Drug uptake (Intestine [26]): 9.06 %ID | Ratio (Brain [27]): 2.1 | Drug uptake (Brain [28]): 5.82 %ID | Drug uptake (Kidney [29]): 9.66 %ID | Drug uptake (Bone [30]): 5.95 %ID | Drug uptake (Blood [31]): 3.38 %ID | Drug uptake (Blood [32]): 3.81 %ID | Drug uptake (Intestine [33]): 6.5 %ID | Drug uptake (Blood [34]): 4.37 %ID | Drug uptake (Kidney [35]): 3.54 %ID | Drug uptake (Heart [36]): 3.81 %ID | Drug uptake (Intestine [37]): 11.04 %ID | Drug uptake (Heart [38]): 6.76 %ID | Drug uptake (Lung [39]): 4.27 %ID | Drug uptake (Kidney [40]): 4.17 %ID | Drug uptake (Bone [41]): 4.13 %ID | Drug uptake (Blood [42]): 4.21 %ID | Drug uptake (Spleen [43]): 3.23 %ID

Compound: Cn1c(-c2ccc(NCCF)cc2)cc2ccccc21
Ki [44]: 1030 nM

Compound: Cn1c(-c2ccc(NCCCF)cc2)cc2ccccc21
Ki [44]: 1100 nM

Other lines, results leading:

Kp at 2 min [4]: 0.29 | Ratio (Brain [27]): 1.33
Compound: CNc1ccc(-c2cc3cc([125I])ccc3[nH]2)cc1

Kp at 2 min [4]: 0.19 | Ratio (Brain [27]): 1.68
Compound: CN(C)c1ccc(-c2cc3cc([125I])ccc3[nH]2)cc1
